Values after ≈ are worked out from the molar mass of the structure shown. Active and inactive are the calls of the source. The rule behind the calls is not given here.
What was measured:
[1] = Metabolic stability in rat liver microsomes assessed as compound remaining at 1 uM measured after 30 mins; assay type: ADME, microsome; conditions: read-out: Stability
[2] = test system: Mycobacterium tuberculosis; assay: Antitubercular activity against Mycobacterium tuberculosis H37Ra infected in THP-1 macrophages measured after 5 days post infection by luciferase reporter gene assay; assay type: functional; conditions: THP-1, 120 h
In short: (§1)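 Firefly luciferase reporter Mtb infected THP-1 cells. Bacterial growth was read by luminescence five days post-infection, and the value was reported as the 50% inhibitory concentration. The assay medium used glucose and glycerol as the carbon source.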

[3] = test system: Mycobacterium tuberculosis; assay: Antitubercular activity against Mycobacterium tuberculosis H37Rv BSL3 infected in THP-1 macrophages using middlebrook 7H9 broth media after 5 days post infection by luciferase reporter gene assay; assay type: functional; conditions: H37Rv BSL3, THP-1, 120 h
[4] = test system: Mycobacterium tuberculosis; assay: Antitubercular activity against Mycobacterium tuberculosis Erdman BSL3 infected in THP-1 macrophages using middlebrook 7H9 broth media after 5 days post infection by luciferase reporter gene assay; assay type: functional, Mycobacterium tuberculosis str. Erdman = ATCC 35801; conditions: BSL3, 120 h
[5] = test system: Mycobacterium tuberculosis; assay: Antitubercular activity against Mycobacterium tuberculosis Erdman BSL3 infected in THP-1 macrophages using middlebrook 7H12 broth media after 5 days post infection by luciferase reporter gene assay; assay type: functional, Mycobacterium tuberculosis str. Erdman = ATCC 35801; conditions: BSL3, THP-1, 120 h
[6] = Clearance in mouse at 1 mg/kg, iv; assay type: ADME, organism-based; conditions: in vivo
In short: (§2)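 Mouse pharmacokinetics after 3 mg/kg oral or 1 mg/kg intravenous dosing. Clearance is in mL/min/kg. AUC is in μg*h/mL, with oral exposure normalised to the actual dose.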

[7] = test system: Mus musculus; assay: Dose normalized AUC in mouse at 3 mg/kg, po or 1 mg/kg, iv; assay type: ADME, organism-based; conditions: in vivo; in short: as §2
[8] = test system: Mycobacterium tuberculosis; assay: Antitubercular activity against Mycobacterium tuberculosis H37Rv BSL3 infected in THP-1 macrophages using middlebrook 7H12 broth media after 5 days post infection by luciferase reporter gene assay; assay type: functional; conditions: H37Rv BSL3, THP-1, 120 h
[9] = test system: Mycobacterium tuberculosis; assay: Antitubercular activity against Mycobacterium tuberculosis H37Rv BSL3 infected in THP-1 macrophages under anaerobic condition after 5 days post infection by luciferase reporter gene assay; assay type: functional; conditions: H37Rv BSL3, THP-1, 120 h
[10] = Half life in mouse at 3 mg/kg, po or 1 mg/kg, iv; assay type: ADME, organism-based; conditions: in vivo; in short: as §2
[11] = test system: Mycobacterium tuberculosis; assay: Antitubercular activity against Mycobacterium tuberculosis Erdman BSL3 infected in BALB/c mouse assessed as reduction in colony forming units in lung homogenates at 100 mg/kg administered daily via oral gavage for 5 days per week for 4 weeks; assay type: functional, organism-based; conditions: Mycobacterium tuberculosis str. Erdman = ATCC 35801
In short: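 BALB/c mice were infected intranasally with 10^6 cfu of the Erdman isolate, six mice per group. Dosing was 100 mg/kg daily, 5 days/week, for four weeks. Lung homogenates were plated for cfu. An early-control group was killed at the start of therapy to set the infection load, and a late-control group marked the endpoint and confirmed virulence. Rifampin at 10 mg/kg was the positive control.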

[12] = test system: Mycobacterium tuberculosis; assay: Antitubercular activity against Mycobacterium tuberculosis H37Ra BSL2 cultured in broth; assay type: functional
In short: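 BSL2 H37Ra broth assay. MIC was taken as the concentration (μM) giving 70% growth inhibition versus control wells.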

[13] = test system: Mycobacterium tuberculosis; assay: Antitubercular activity against Mycobacterium tuberculosis H37Ra BSL2 infected in THP-1 macrophages after 5 days post infection by luciferase reporter gene assay; assay type: functional; conditions: H37Ra BSL2, THP-1, 120 h; in short: as §1

Cc1csc(Nc2ccc(C(C)(C)C)cc2)n1
remaining at 0.5 h, 1 µM [1]: 0% | IC50 [2]: < 0.04 µM

CCCCCc1ccc(Nc2nc(C)cs2)cc1
remaining at 0.5 h, 1 µM [1]: 3% | IC50 [2]: 0.04 µM

CCCCc1ccc(Nc2nc(CC(=O)O)c(Cl)s2)cc1
IC50 [3]: 6.3 µM | MIC90 [4]: 12.5 µM (≈ 4.06 µg/mL) | IC50 [5]: 54 µM | clearance [6]: 0.3 L/h/kg | AUC/dose [7]: 6 µg·h/mL | IC50 [8]: > 100 µM | IC50 [2]: 0.07 µM | IC50 [9]: 5.6 µM | half-life [10]: 1.1 h | Activity [11]: inactive | MIC70 [12]: 0.39 µM (≈ 0.127 µg/mL) | IC50 [13]: 0.07 µM

Cc1csc(Nc2ccc(OC3CCCC3)cc2)n1
remaining at 0.5 h, 1 µM [1]: 10% | IC50 [2]: 0.07 µM

Cc1csc(Nc2ccc(COCC(F)(F)F)cc2)n1
remaining at 0.5 h, 1 µM [1]: 1% | IC50 [2]: < 0.04 µM

CO[C@H]1/C=C/O[C@@]2(C)Oc3c(C)c(O)c4c(O)c(c(/C=N/N5CCN(C)CC5)c(O)c4c3C2=O)NC(=O)/C(C)=C\C=C\[C@H](C)[C@H](O)[C@@H](C)[C@@H](O)[C@@H](C)[C@H](OC(C)=O)[C@@H]1C [RIFAMPIN]
MIC70 [12]: 0.08 µM (≈ 0.0658 µg/mL) | IC50 [13]: 0.03 µM

CCCCc1ccc(Nc2nc(CC(N)=O)cs2)cc1
IC50 [2]: 0.86 µM

CCCCc1ccc(Nc2nc(C(C)(C)C(=O)O)cs2)cc1
clearance [6]: 1.08 L/h/kg | AUC/dose [7]: 1.4 µg·h/mL | IC50 [2]: 0.14 µM | half-life [10]: 5 h

CCCOc1ccc(Nc2nc(C)cs2)cc1
remaining at 0.5 h, 1 µM [1]: 4% | IC50 [2]: 0.15 µM

CCC(C)c1ccc(Nc2nc(CC(=O)O)cs2)cc1 (racemic)
IC50 [3]: 9.4 µM | MIC90 [4]: 6.3 µM (≈ 1.83 µg/mL) | IC50 [5]: > 100 µM | clearance [6]: 0.18 L/h/kg | AUC/dose [7]: 14.4 µg·h/mL | IC50 [8]: > 100 µM | IC50 [2]: 0.07 µM | IC50 [9]: 96 µM | half-life [10]: 2.8 h | Activity [11]: inactive | MIC70 [12]: 0.16 µM (≈ 0.0465 µg/mL) | IC50 [13]: 0.07 µM

Cc1csc(Nc2ccc(C(C)(C)O)cc2)n1
remaining at 0.5 h, 1 µM [1]: 12% | IC50 [2]: 0.06 µM

CCNCc1ccc(Nc2nc(C)cs2)cc1
remaining at 0.5 h, 1 µM [1]: 0% | IC50 [2]: > 20 µM

CCC(C)c1ccc(Nc2nc(C)cs2)cc1 (stereo not drawn)
remaining at 0.5 h, 1 µM [1]: 0% | IC50 [2]: < 0.04 µM

CCCCc1ccc(Nc2nc(CC(=O)O)cs2)cc1
MIC90 [4]: 7.8 µM (≈ 2.27 µg/mL) | IC50 [5]: 56 µM | clearance [6]: 0.3 L/h/kg | AUC/dose [7]: 4.9 µg·h/mL | IC50 [8]: 91 µM | IC50 [2]: 0.15 µM | IC50 [9]: 17.8 µM | half-life [10]: 3.1 h | Activity [11]: inactive | MIC70 [12]: 0.16 µM (≈ 0.0465 µg/mL) | IC50 [13]: 0.15 µM

CCCCCCc1ccc(Nc2nc(C)cs2)cc1
IC50 [2]: 0.05 µM

CC(C)(C)c1ccc(Nc2nc(CC(=O)O)cs2)cc1
IC50 [3]: 9.4 µM | MIC90 [4]: 6.3 µM (≈ 1.83 µg/mL) | IC50 [5]: 63 µM | clearance [6]: 0.24 L/h/kg | AUC/dose [7]: 24.1 µg·h/mL | IC50 [8]: > 100 µM | IC50 [2]: 0.07 µM | IC50 [9]: > 100 µM | half-life [10]: 1.1 h | Activity [11]: inactive | MIC70 [12]: 0.16 µM (≈ 0.0465 µg/mL) | IC50 [13]: 0.07 µM

Cc1csc(Nc2ccc(CCN(C)C)cc2)n1
IC50 [2]: > 20 µM

CCCCc1ccc(Nc2nc(C(=O)O)cs2)cc1
IC50 [2]: > 20 µM

CCCCc1ccc(Nc2nc(C)cs2)cc1
MIC90 [4]: 7 µM (≈ 1.72 µg/mL) | IC50 [5]: > 100 µM | remaining at 0.5 h, 1 µM [1]: 1% | IC50 [8]: 47 µM | IC50 [2]: < 0.005 µM | IC50 [9]: 12 µM | Activity [11]: inactive | MIC70 [12]: 0.04 µM (≈ 0.00986 µg/mL) | IC50 [13]: 0.04 µM

CCc1ccc(Nc2nc(C)cs2)cc1
remaining at 0.5 h, 1 µM [1]: 0% | IC50 [2]: 0.12 µM

CCCCc1ccc(Nc2nc(C(C)C(=O)O)cs2)cc1 (stereo not drawn)
clearance [6]: 0.24 L/h/kg | AUC/dose [7]: 4.8 µg·h/mL | IC50 [2]: 0.14 µM | half-life [10]: 0.9 h

CCC(O)Cc1ccc(Nc2nc(C)cs2)cc1 (stereo not drawn)
remaining at 0.5 h, 1 µM [1]: 1% | IC50 [2]: 0.4 µM

CCCCc1ccc(Nc2nc(CC(=O)O)c(C)s2)cc1
clearance [6]: 0.42 L/h/kg | AUC/dose [7]: 4.8 µg·h/mL | IC50 [2]: 0.1 µM | half-life [10]: 1.1 h

Cc1csc(Nc2ccc(C(C)C)cc2)n1
remaining at 0.5 h, 1 µM [1]: 0% | IC50 [2]: 0.01 µM

Cc1csc(Nc2ccc(OCCO)cc2)n1
remaining at 0.5 h, 1 µM [1]: 73% | IC50 [2]: 3.19 µM

Cc1ccc(Nc2nc(C)cs2)cc1
IC50 [2]: > 20 µM

O=C(O)Cc1csc(Nc2ccc(OCCC(F)(F)F)cc2)n1
clearance [6]: 0.09 L/h/kg | AUC/dose [7]: 15 µg·h/mL | IC50 [2]: 0.27 µM | half-life [10]: 1.6 h

From ChEMBL document CHEMBL4043143, “2-N-Arylthiazole inhibitors of Mycobacterium tuberculosis” (Bioorg Med Chem Lett, 2017)
